Results on five compounds are retold here after ChEMBL document CHEMBL2424619, “Small-molecule ligands of methyl-lysine binding proteins: optimization of selectivity for L3MBTL3” (J Med Chem, 2013).

Where only a bound is given, the exact number is not on record here.

Data set [1] has as its target T1, Lethal(3)malignant brain tumor-like protein 3 (Homo sapiens, UniProt Q96JM7).
T1 sequence (Q96JM7 whole entry): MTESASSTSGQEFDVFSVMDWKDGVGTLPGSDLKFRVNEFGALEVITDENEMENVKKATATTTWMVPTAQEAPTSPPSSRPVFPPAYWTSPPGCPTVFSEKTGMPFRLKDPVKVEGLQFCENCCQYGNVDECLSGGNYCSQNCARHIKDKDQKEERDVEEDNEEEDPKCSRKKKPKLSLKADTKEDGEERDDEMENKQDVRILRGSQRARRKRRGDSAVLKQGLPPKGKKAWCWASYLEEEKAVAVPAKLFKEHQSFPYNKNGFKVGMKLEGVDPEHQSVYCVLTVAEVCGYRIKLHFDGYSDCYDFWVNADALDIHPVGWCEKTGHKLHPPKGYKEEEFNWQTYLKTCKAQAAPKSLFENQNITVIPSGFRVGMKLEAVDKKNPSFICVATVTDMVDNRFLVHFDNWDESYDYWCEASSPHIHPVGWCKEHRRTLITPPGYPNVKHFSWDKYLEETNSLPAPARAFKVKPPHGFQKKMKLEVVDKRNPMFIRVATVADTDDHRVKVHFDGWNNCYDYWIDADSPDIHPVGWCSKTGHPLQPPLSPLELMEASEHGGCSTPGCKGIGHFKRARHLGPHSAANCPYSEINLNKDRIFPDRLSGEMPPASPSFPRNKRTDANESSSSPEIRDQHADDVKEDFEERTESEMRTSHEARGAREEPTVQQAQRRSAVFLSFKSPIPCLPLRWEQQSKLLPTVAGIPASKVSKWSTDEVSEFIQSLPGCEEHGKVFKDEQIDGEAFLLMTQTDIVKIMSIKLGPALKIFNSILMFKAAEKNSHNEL
The data set is described as follows: Inhibition of L3MBTL3 (unknown origin) after 30 mins by AlphaScreen assay. The method in brief: (§1)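 AlphaScreen competition with histone peptide. Compounds in 3-fold, 10-point dilutions, top 10 or 30 μM; buffer 20 mM Tris pH 8.0, 25 mM NaCl, 2 mM DTT, 0.05% Tween-20. Protein-peptide mix 30 min RT, then streptavidin donor plus nickel-chelate acceptor beads (GST acceptor beads for GST-tagged PHF23, JARID1A) 30 min RT dark. Protein-free His6-biotin peptide counterscreen.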
(In Alpha technology, singlet oxygen from a donor bead excites a nearby acceptor bead.)

The target of data set [2] is MBT domain-containing protein 1 (Homo sapiens, UniProt Q05BQ5). The data set is described as follows: Inhibition of MBTD1 (unknown origin) after 30 mins by AlphaScreen assay. Summed up:
as §1

For data set [3], the target named is T2, Lethal(3)malignant brain tumor-like protein 4 (Homo sapiens, UniProt Q8NA19).
T2 sequence (Q8NA19 whole entry): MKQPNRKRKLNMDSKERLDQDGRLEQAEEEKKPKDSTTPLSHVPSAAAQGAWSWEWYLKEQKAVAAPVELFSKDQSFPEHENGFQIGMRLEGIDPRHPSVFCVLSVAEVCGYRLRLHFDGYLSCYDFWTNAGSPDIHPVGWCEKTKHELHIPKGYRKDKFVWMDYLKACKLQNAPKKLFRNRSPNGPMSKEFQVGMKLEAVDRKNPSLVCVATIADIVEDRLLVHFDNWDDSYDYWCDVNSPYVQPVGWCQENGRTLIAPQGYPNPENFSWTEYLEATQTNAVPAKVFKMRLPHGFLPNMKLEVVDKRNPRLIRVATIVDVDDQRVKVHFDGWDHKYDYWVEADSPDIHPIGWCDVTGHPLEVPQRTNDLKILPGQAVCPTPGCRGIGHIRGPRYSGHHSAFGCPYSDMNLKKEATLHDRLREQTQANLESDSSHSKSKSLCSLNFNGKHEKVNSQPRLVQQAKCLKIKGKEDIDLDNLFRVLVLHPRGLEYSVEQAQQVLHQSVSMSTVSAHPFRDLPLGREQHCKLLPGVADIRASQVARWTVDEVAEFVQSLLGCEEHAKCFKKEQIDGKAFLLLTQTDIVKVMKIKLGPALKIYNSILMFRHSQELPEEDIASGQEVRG
The data set is described as follows: Inhibition of L3MBTL4 (unknown origin) after 30 mins by AlphaScreen assay. The method in brief:
as §1

For the next data set, the target named is PHD finger protein 23 (Homo sapiens, UniProt Q9BUL5). The data set is described as follows: Inhibition of PHF23 (unknown origin) after 30 mins by AlphaScreen assay. Summed up:
as §1

In data set [4] the target is T3, E3 ubiquitin-protein ligase UHRF1 (Homo sapiens, UniProt Q96T88).
T3 sequence (Q96T88 whole entry): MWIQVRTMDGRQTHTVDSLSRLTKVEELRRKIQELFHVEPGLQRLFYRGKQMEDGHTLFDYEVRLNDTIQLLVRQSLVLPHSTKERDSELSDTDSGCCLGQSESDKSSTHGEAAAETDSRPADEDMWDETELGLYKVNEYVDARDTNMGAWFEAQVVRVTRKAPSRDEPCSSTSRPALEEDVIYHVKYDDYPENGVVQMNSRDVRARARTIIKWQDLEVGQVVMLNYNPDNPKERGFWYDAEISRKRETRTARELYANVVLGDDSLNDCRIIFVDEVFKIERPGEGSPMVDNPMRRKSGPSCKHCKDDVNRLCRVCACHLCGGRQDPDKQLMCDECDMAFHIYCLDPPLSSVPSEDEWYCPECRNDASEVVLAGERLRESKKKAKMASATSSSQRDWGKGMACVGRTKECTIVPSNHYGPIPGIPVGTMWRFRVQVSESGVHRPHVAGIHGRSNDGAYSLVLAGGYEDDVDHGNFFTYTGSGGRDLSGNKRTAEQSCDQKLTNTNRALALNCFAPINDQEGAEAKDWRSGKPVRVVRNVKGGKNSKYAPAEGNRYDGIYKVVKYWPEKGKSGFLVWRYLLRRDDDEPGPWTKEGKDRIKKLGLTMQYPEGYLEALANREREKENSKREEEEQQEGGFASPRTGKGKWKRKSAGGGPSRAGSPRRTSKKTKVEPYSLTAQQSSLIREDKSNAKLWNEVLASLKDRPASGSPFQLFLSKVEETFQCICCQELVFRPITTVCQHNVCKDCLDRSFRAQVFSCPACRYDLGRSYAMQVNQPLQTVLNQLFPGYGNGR
The data set is described as follows: Inhibition of UHRF1 (unknown origin) after 30 mins by AlphaScreen assay. Summed up:
(§2)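 AlphaScreen competition with histone peptide. Compounds in 3-fold, 10-point dilutions, top 10 or 30 μM; buffer 20 mM Tris pH 8.0, 25 mM NaCl, 2 mM DTT, 0.05% Tween-20. Protein-peptide mix 30 min RT, then streptavidin donor plus nickel-chelate acceptor beads (GST acceptor beads for GST-tagged PHF23, JARID1A) 30 min RT dark. […] Protein-free His6-biotin peptide counterscreen.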

Data set [5] has as its target T4, Scm-like with four MBT domains protein 1 (Homo sapiens, UniProt Q9UHJ3).
T4 sequence (Q9UHJ3 whole entry): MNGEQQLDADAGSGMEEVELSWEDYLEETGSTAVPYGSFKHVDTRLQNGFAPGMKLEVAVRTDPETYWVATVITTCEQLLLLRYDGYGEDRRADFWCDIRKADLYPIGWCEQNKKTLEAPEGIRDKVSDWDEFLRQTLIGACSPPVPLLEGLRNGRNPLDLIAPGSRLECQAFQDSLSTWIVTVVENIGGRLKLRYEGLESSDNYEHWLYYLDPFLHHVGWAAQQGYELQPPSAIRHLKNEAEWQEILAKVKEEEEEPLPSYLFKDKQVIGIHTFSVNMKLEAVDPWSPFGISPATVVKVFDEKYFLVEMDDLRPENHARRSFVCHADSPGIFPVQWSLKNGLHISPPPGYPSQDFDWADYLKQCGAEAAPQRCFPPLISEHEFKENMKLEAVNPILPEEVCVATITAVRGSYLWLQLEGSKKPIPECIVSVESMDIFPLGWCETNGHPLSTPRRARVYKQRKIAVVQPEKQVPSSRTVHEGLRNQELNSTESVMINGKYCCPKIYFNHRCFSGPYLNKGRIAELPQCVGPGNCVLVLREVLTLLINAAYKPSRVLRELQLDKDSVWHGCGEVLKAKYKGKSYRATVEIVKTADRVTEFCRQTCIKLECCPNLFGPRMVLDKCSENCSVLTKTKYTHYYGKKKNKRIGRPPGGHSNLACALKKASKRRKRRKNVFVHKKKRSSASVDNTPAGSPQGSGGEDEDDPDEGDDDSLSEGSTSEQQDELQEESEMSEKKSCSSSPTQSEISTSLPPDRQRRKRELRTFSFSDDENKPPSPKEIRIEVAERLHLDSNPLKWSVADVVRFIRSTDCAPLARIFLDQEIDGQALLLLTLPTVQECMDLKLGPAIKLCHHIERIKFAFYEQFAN
The data set is described as follows: Inhibition of SFMBT1 (unknown origin) after 30 mins by AlphaScreen assay. The method in brief: as §2

A further data set relates to HEK-293T. The data set is described as follows: Cytotoxicity against HEK293T/17 cells assessed as cell viability up to 100 uM after 24 hrs by CellTiter-Glo luminescence assay. The data set is classed as cell-based. Conditions: human. The method in brief: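 Cell viability by CellTiter-Glo luminescence, compound tested up to 100 μM.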
For orientation: Cellular ATP, detected with luciferase, serves as a proxy for viable cell number.

Data set [6] addresses Lysine-specific demethylase 5A (Homo sapiens, UniProt P29375). The data set is described as follows: Inhibition of JARID1A (unknown origin) after 30 mins by AlphaScreen assay. Summed up: as §2
In data set [7] the target is T5, Chromobox protein homolog 7 (Homo sapiens, UniProt O95931).
T5 sequence (O95931 whole entry): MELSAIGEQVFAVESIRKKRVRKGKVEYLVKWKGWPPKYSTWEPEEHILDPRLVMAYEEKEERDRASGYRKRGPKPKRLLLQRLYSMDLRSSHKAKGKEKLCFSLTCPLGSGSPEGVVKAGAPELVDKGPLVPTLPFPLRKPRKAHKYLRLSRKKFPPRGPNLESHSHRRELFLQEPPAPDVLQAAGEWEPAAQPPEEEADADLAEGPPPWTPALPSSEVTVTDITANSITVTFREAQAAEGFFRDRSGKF
The data set is described as follows: Inhibition of CBX7 (unknown origin) after 30 mins by AlphaScreen assay. Summed up: as §1

Another data set deals with TP53-binding protein 1 (Homo sapiens, UniProt Q12888). The data set is described as follows: Inhibition of 53BP1 (unknown origin) after 30 mins by AlphaScreen assay. The method in brief: as §2
TP53-binding protein 1, sequence (Q12888 whole entry): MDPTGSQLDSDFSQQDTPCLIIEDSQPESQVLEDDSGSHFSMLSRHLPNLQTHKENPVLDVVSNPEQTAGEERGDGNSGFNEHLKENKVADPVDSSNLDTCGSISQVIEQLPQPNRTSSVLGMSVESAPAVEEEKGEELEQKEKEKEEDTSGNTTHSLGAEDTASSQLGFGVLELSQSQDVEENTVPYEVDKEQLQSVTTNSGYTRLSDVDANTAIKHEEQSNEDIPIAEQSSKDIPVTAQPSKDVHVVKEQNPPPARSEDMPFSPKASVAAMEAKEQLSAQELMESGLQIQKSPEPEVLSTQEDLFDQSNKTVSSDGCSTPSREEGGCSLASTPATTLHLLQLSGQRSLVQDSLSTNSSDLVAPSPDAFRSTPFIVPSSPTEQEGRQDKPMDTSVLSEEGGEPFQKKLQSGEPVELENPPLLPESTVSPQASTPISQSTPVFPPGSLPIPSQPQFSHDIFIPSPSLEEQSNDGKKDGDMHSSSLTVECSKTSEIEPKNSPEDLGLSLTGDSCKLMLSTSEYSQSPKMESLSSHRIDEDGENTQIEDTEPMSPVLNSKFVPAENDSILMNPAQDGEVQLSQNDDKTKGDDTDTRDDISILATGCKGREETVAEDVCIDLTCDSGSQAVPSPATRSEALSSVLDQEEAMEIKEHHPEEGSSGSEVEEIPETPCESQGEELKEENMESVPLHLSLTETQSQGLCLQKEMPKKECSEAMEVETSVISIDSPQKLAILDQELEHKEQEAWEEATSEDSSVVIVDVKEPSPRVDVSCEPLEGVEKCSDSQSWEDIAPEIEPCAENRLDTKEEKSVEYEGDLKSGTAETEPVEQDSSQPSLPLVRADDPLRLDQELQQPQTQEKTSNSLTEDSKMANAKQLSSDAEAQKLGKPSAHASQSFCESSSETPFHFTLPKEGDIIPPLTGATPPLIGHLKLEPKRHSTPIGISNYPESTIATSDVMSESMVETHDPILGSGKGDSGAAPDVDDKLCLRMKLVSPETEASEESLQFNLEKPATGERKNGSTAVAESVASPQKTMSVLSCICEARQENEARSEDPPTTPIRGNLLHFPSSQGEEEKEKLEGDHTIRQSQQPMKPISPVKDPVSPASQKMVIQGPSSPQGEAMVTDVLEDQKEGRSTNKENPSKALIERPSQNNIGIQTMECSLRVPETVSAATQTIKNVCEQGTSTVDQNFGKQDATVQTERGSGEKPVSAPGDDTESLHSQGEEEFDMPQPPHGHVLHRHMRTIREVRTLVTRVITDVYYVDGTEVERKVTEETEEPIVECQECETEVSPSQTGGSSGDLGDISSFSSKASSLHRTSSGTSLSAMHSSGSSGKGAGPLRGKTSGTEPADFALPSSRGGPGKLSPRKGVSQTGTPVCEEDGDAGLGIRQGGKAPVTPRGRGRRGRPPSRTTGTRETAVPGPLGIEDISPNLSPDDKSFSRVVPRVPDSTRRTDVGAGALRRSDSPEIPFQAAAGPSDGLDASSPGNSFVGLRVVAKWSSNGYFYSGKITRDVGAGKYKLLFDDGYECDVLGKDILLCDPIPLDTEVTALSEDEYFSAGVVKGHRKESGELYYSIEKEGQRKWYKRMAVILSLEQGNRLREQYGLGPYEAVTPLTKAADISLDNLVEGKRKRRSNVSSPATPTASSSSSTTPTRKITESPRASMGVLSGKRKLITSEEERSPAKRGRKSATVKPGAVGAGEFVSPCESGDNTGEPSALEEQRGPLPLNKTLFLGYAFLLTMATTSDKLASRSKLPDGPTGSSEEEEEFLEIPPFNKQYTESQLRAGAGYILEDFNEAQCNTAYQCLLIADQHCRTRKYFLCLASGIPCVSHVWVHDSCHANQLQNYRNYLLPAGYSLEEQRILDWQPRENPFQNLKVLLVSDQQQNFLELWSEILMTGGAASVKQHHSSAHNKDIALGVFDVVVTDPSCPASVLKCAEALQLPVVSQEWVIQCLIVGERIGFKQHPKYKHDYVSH

MBT domain-containing protein 1, sequence (Q05BQ5 whole entry, the tested form may be a part): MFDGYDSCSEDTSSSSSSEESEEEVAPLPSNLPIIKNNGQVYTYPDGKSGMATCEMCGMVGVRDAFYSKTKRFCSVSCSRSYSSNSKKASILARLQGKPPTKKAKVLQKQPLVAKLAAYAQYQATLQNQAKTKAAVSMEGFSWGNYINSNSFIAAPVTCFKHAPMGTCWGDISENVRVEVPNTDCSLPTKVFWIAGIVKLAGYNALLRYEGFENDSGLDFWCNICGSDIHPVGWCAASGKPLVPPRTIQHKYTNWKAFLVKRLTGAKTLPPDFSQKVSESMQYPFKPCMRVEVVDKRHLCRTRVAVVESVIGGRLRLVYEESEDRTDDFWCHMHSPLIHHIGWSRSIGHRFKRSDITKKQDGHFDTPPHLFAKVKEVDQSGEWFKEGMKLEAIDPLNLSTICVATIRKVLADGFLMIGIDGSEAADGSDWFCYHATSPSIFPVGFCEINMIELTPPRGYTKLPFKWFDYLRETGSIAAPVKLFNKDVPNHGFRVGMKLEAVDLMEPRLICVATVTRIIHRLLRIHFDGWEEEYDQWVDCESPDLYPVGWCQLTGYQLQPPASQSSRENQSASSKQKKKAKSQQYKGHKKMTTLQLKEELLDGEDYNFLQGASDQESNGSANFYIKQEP
PHD finger protein 23, sequence (Q9BUL5 whole entry): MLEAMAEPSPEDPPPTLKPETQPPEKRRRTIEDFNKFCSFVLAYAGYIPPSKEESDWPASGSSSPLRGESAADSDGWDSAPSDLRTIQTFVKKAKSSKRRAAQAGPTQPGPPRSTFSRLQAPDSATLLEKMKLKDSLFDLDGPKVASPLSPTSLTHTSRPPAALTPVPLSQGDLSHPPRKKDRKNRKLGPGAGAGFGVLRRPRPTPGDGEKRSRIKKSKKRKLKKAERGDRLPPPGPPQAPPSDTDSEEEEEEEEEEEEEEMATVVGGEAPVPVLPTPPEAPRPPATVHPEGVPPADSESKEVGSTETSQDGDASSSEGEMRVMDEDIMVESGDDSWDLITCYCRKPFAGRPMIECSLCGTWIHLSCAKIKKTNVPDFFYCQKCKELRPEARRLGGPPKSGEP
Lysine-specific demethylase 5A, sequence (P29375 whole entry): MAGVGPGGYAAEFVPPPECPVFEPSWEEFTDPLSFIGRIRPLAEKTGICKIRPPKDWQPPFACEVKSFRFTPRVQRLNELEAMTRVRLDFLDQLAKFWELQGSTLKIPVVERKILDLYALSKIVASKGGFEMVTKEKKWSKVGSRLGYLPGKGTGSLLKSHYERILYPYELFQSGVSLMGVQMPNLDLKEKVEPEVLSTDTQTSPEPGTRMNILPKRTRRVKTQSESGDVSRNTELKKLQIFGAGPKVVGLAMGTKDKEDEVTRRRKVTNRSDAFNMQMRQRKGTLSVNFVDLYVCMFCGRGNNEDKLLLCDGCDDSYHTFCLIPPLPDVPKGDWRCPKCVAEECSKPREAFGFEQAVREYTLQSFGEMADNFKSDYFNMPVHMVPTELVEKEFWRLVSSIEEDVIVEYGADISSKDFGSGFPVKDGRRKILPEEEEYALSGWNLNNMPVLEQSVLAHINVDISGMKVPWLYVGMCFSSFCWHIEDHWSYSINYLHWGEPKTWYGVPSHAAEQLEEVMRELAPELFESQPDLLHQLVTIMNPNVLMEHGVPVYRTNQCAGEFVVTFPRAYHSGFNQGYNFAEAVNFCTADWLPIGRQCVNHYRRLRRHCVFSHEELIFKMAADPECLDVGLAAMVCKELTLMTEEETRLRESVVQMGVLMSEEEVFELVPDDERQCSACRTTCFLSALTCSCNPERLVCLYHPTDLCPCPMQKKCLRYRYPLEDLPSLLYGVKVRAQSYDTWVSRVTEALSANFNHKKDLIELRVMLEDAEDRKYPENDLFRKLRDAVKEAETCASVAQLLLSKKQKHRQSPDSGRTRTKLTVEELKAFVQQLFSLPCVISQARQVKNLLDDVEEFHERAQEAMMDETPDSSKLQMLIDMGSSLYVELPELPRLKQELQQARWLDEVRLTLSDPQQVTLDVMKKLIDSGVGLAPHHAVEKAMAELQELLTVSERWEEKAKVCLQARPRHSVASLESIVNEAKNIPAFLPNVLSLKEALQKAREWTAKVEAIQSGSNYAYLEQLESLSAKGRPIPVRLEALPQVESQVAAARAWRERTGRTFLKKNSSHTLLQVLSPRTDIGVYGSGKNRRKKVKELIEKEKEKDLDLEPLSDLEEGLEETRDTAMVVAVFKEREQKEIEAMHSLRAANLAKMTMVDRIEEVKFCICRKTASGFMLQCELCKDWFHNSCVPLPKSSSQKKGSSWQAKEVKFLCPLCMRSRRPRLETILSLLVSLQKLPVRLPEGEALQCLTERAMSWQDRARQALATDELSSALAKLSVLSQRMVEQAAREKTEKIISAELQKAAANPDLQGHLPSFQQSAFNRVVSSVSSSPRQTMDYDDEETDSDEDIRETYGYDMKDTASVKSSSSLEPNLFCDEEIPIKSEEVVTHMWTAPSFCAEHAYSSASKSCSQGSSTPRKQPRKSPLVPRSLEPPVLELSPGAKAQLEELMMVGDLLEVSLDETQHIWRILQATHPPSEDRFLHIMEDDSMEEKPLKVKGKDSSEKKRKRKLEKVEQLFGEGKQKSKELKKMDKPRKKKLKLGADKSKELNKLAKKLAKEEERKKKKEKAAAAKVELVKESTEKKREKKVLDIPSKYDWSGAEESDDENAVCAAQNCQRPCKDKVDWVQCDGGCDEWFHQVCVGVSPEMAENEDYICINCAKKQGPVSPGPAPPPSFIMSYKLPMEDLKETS

In the case of `CCN1Cc2ccc(NC(=O)c3cccc(Br)c3)cc2C1`, it took 1.2 µM to reach half-maximal inhibition in data set [1] (IC50).

Take `O=C(c1cccc(Br)c1)N1CC2CCC(C1)C2N1CCCC1` (centres undefined): the IC50 (in general, the concentration needed to halve the response being measured) in data set [1] is 3.2 µM. This IC50 lies about 2.7-fold higher than the previous one.

For `O=C(c1cccc(Br)c1)N1CCC(N2CCCC2)CC1`, half-maximal inhibition in [1] (IC50) was put at 4.1 µM.

Regarding `O=C(c1ccc(C(=O)N2CCC(N3CCCC3)CC2)cc1)N1CCC(N2CCCC2)CC1`, the half-maximal inhibitory concentration (IC50) (in data set [2]; in data set [3]; against PHD finger protein 23; in data set [4]; in data set [5]; in data set [6]) was over 10 µM each time. For the same compound, the IC50 (in data set [7]; at TP53-binding protein 1) was over 10 µM each time. The Activity entry in the data set on HEK-293T is “Non-toxic”.

With `O=C(c1ccc(C(=O)N2CCN(C3CCCC3)CC2)cc1)N1CCC(N2CCCC2)CC1`, the IC50 (in data set [4]; at TP53-binding protein 1) was over 10 µM throughout.
